Screens as filed in PubChem BioAssay.
Not all results are given here.
Apaf1 activ = activators of human Apaf-1 apoptosome, primary screen, biochemical, DEVD-Rh110 fluorescence, uHTS | Apaf-1 apoptosome caspase-3 activation; active compounds read low | activity change, negative = activation, % at 20 µM | 330,000 compounds, 0.31% hits | AID 489031, 2010;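 active = activity change at or below -40% at 20 µM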
Target sequence (O14727 whole entry, looked up): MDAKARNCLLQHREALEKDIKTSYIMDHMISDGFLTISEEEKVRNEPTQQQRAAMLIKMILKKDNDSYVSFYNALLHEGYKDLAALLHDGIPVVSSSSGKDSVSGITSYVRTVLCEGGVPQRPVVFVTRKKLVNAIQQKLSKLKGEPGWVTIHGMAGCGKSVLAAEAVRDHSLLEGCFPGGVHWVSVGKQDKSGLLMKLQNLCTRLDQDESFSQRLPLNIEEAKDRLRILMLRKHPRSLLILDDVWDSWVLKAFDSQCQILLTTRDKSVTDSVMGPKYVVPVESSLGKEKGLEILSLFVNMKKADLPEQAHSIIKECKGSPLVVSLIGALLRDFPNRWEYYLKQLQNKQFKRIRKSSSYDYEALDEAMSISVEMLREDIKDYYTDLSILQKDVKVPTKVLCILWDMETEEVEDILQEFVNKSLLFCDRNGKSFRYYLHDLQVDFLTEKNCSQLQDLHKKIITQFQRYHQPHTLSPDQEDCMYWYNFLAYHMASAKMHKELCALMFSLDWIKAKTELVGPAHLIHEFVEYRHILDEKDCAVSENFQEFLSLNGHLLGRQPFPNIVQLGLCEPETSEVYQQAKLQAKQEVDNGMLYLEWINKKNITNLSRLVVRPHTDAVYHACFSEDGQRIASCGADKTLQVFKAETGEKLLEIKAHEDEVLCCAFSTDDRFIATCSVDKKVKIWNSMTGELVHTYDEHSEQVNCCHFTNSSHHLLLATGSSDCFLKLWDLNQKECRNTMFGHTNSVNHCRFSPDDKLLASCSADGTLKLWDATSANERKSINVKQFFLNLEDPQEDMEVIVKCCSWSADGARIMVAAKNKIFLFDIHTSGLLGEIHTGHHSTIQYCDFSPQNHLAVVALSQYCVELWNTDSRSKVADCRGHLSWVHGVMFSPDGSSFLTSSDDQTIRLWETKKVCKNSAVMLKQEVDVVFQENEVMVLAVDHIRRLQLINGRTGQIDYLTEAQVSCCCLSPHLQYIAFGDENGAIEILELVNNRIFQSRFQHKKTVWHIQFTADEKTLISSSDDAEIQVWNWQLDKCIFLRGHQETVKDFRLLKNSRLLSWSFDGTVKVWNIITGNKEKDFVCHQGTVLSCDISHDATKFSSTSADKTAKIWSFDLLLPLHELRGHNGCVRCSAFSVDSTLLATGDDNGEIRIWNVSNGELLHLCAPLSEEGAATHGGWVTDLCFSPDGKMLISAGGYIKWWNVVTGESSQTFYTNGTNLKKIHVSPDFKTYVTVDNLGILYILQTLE
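system = biochemical Apaf-1 apoptosome reconstitution | buffer or medium = 20 mM HEPES pH 7.5 with CHAPS, BSA | also added = dATP and cytochrome c as apoptosome triggers, (Z-DEVD)2-Rh110 substrate | incubation = 30 min compound preincubation and 50 min reaction, both room temperature | measured by = fluorescence, 540 nm emission, 480 nm excitation | read-out basis = Caspase-3 cleavage activity downstream of Apaf-1 activation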
Rh110 act interf = Rh110 fluorescence interference by putative Apaf-1 activators, confirmation, artefact control for Apaf-1 activator project, biochemical, 20 µM. quenched caspase reaction, Ex480/Em540. shares compounds with Apaf1 activ. fluorescence interference (activity change), % at 20 µM, hits read low. 980 tested, under 10 active;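 active = mean activity change at or below -40% when tested at 20 µM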
Apaf-1 act conf2 = Apaf-1 activators, single-dose retest, confirmation, biochemical, fluorescence, DEVD-Rh110, 20 µM. activity change, negative = activation, % at 20 µM. shares compounds with Apaf1 activ. reconstituted apoptosome caspase-3 activity; active compounds read low. 980 compounds, 5% hits. AID 504617, 2011;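 active = mean activity change at or below -40%, meaning activation of 40% or more, at 20 µM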
Apaf1 act interf = fluorescence interference of Apaf-1 activator hits, dose response, artefact control for Apaf-1 activator project; shares compounds with Apaf1 activ; fluorescence interference counterscreen, Apaf-1 activator assay; EC50, µM; 55 tested, under 10 active; call rule not given here
* = called active by the depositor; . = no result given.

SMILES	Apaf1 activ	Rh110 act interf	Apaf-1 act conf2	others
CC(C)CC(=O)N[C@H](C(=O)N[C@H](C(=O)N[C@@H](CC(C)C)[C@@H](O)CC(=O)N[C@@H](C)C(=O)N[C@@H](CC(C)C)[C@@H](O)CC(=O)O)C(C)C)C(C)C	-239*	-234*	11
COC(=O)c1ccc(-c2ccc(C(c3c(C)[nH][nH]c3=O)c3c(C)[nH][nH]c3=O)o2)cc1	44	.	.
CC1=NN(c2ccccc2)C(=O)/C1=C/c1cc2cc(C)ccc2nc1N1CCCCC1	94	.	.
OC1C(O)C(O)C(O)C(O)C1O (stereo not drawn)	-1	.	.
CCOC(=O)c1c(NC(=O)N/N=C/c2ccc(O)c(OC)c2)sc(C(C)=O)c1C	-63*	.	.
Cc1onc(-c2ccccc2Cl)c1C(=O)NCc1ccc2c(c1)cc(C)n2C	53	.	.
CCc1ccc(N=C2NC(=O)/C(=C/c3cc(Br)c(OCC(=O)O)c(OC)c3)S2)cc1	-99*	6	-67*	Apaf1 act interf=>100
Cn1c(NC(=O)c2ccc(Cl)s2)cc(=O)n(C)c1=O	66	.	.
CCCCN(CCCC)C(=S)N/N=C/c1c(C)[nH]n(-c2ccccc2)c1=O	57	.	.
Cc1ccc(SCC(=O)Nc2nccs2)cc1	-524*	-5	9
CCN(CC(=O)NCc1cccs1)C(=O)C1CC(=O)N(c2ccc(OC)cc2OC)C1 (stereo not drawn)	51	.	.
COc1cccc(-c2sc3cc(OC)c(OC)cc3c2-c2ccc(OCCN3CCCCC3)cc2)c1	66	.	.
CC(=O)c1cccc(N(CC(=O)Nc2ccccc2C(=O)N2CCCC2)S(C)(=O)=O)c1	-323*	.	.
Cc1cc(C)n2nc(C(=O)N3CCCC(CNS(=O)(=O)c4cccs4)C3)cc2n1 (stereo not drawn)	-394*	4	13
CC(/C=C\c1cccnc1)=C/C(=O)O	-84*	-2	-46*	Apaf1 act interf=>100
Fc1ccccc1NC(=S)Nc1cccc2cnccc12	97	.	.
CC(C)C[C@@H]1CN=C(N)N1C[C@@H]1CCCN1C[C@H](C)N1C[C@@H](Cc2ccccc2)N(CCCC2CCCC2)C1=N	55	.	.
C#CCOCCOCCOCCNc1nc(N2CCN(C(=O)CCCCCCCCCCNC(=O)[C@H]([C@@H](C)CC)n3cc(CCCCN=C(N)N)nn3)CC2)nc(N2CCN(C(=O)CCCCCCCCCCNC(=O)[C@H](CCCCN)n3cc(C[C@@H](C)CC)nn3)CC2)n1	55	.	.
O=C1c2ccccc2C(=O)c2c1oc(C(F)(F)F)c2C(=O)c1ccccc1	79	.	.
COC(=O)c1c(NC(=O)COc2ccc(Cl)cc2)sc2c1CC(C)(C)NC2(C)C	61	.	.
CCc1ccc(S(=O)(=O)Nc2cc(SCC(=O)O)c(O)c3ccccc23)cc1	71	.	.
C[C@H](NC(=O)c1ccc(C(C)(C)C)cc1)C(=O)N1CCN(C/C=C/c2ccccc2)CC1	43	.	.
Cc1cccc(C)c1NC(=O)CSc1nnc(-c2ccco2)c(-c2ccco2)n1	42	.	.
CN(Cc1c(F)cccc1Cl)C(=O)c1ccc(COc2ccccc2)cc1	53	.	.
CCCCNc1c(-c2ccc(SC3CCCCC3)cc2)nc2cnccn12	42	.	.
SMILES	Apaf1 activ	Rh110 act interf	Apaf-1 act conf2	others
Cc1[nH]n(-c2ccccc2)c(=O)c1N=Nc1cccc(S(=O)(=O)N2CCOCC2)c1	46	.	.
CCOC(=O)C1CCN(C2=C(NS(=O)(=O)c3ccc(Br)cc3)C(=O)c3ccccc3C2=O)CC1	68	.	.
C=C(C)C(=O)Nc1cccc(C2=NOC3(C2)C[C@@H](C(N)=O)N(C(=O)c2cc([N+](=O)[O-])cc([N+](=O)[O-])c2C)C3)c1 (stereo partly drawn)	-107*	-3	-128*	Apaf1 act interf=>100
COc1ccc(CN2C(=O)c3cccnc3C2=O)cc1S(=O)(=O)N1CCOc2ccccc21	-52*	14	20
CCOC(=O)C1CCN(c2cc3c(cc2NC(=O)c2ccccc2OCC)n(C)c(=O)n3C)CC1	40	.	.
CC(C)c1ccc(-n2nc3ccc(N)cc3n2)cc1	63	.	.
NC(=O)c1c(NC(=O)CCCn2cnc([N+](=O)[O-])n2)sc2c1CCCC2	-90*	-1	16
Oc1c(Br)cc(/C=N/NC(=S)NCc2ccco2)cc1Br	-329*	0	14
COc1ccc(-c2noc(-c3ccccc3C(=O)NCc3ccco3)n2)cc1OC	-324*	4	-4
CCOc1ccc(S(=O)(=O)N2CCCCC2)cc1NC(=O)C1=COCCO1	-131*	18	19
Cc1ccc(C2(c3noc(CN(C)CC4CCCCO4)n3)CCCC2)cc1 (stereo not drawn)	-413*	19	18
CNc1cc(C)c(C#N)c2nc3ccccc3n12	-58*	7	3
Nc1cccnc1Sc1cccc(Cl)c1	76	.	.
CCCCn1c(=O)[nH]c(=O)c2c1nc(-c1ccc([N+](=O)[O-])cc1)n2CC	-45*	2	-1
CN(C)CCCNc1cc(O)c2ncccc2c1	77	.	.
CN1N=C(C(C)(C)C)CC1=O	41	.	.
C#CCOCCOCCOCCNc1nc(N2CCN(C(=O)CCCCCCCCCCNC(=O)[C@H]([C@@H](C)CC)n3cc(CCCCN=C(N)N)nn3)CC2)nc(N2CCN(C(=O)CCCCCCCCCCNC(=O)[C@H](CCCN=C(N)N)n3cc(C[C@@H](C)CC)nn3)CC2)n1	46	.	.
O=[N+]([O-])c1ccc(N/N=C/c2ccc(O)c(O)c2O)c(S(=O)(=O)N2CCOCC2)c1	63	.	.
Cc1cnc(C(=O)NC2CC(C)(C)Cc3c2cnn3-c2ccccc2)cn1 (stereo not drawn)	-85*	1	7
CCCc1[nH]nc2c1C(c1ccc(OC)c(CSC3=NCCS3)c1)C(C#N)=C(N)O2 (stereo not drawn)	41	.	.
CC(=O)N(/N=C1\Sc2ccccc2C1=O)c1cccc(C)c1	86	.	.
CC(Cn1nnc2ccccc21)C(=O)O (stereo not drawn)	-107*	15	-14
Nc1nc2c(s1)CCc1c-2cnn1-c1ccccc1	93	.	.
CCN1CCN(CCNC(=O)c2ccc3nc(-c4cccc(C)c4)c(-c4cccc(C)c4)nc3c2)CC1	47	.	.
Cc1cccc(NC2=C(NCCO)C(=O)c3ccccc3C2=O)c1	56	.	.
CC(=O)[C@H]1[C@@H]2C(=O)N(c3cccc(Cl)c3)C(=O)[C@@H]2[C@H]2c3ccccc3C=CN21	73	.	.
NC1=NC[C@H](Cc2ccc(O)cc2)N1CCC12CC3CC(CC(C3)C1)C2	49	.	.
CCCCCC#CCC#CCC#CCC#CCCCC(=O)O	41	.	.
CCN1CCN(Cc2ccc(NC(=O)c3cc(NC(=O)c4cc5cccc(OC)c5o4)cc(OC)c3)cc2C(F)(F)F)CC1	63	.	.
Nc1nnc2c(n1)CCCC2	83	.	.
